The nature of series [1]: Cytotoxicity against human HS-Sultan cells assessed as cell viability at 100 ug/ml after 72 hrs by MTT assay. The conditions noted are these: read-out: Activity. It is filed as functional. Background: Formazan colour is commonly taken as a measure of viable cells.
Series [2] relates to KB. Description: Cytotoxicity against human KB cells assessed as cell viability at 100 ug/ml after 72 hrs by MTT assay. It is filed as functional. The conditions noted are these: read-out: Activity.
The test system of series [3] is HUVEC. Description: Antiangiogenic activity against VEGF-induced HUVEC assessed as tube area at 100 uM after 11 days by BCIP/NBT visualization assay. It is filed as functional, Homo sapiens. An outline of the steps:
(§1)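 HUVECs co-cultured with fibroblasts (angiogenesis kit) grown with test drug at 30 or 100 μM plus VEGF-A 10 ng/ml for 11 days. Fixed in 70% ethanol, then mouse anti-human CD31 (1:4000, 1 h, 37 °C) and AP-conjugated goat anti-mouse IgG (1:500, 1 h, 37 °C), developed with BCIP/NBT. Mean ± S.E.M.; VEGF n = 9, VEGF + compound n = 3; Dunnett's test versus VEGF.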

The subject of series [4] is IM-9. Description: Cytotoxicity against human IM9 cells assessed as cell viability at 100 ug/ml after 72 hrs by MTT assay. Format: functional. Particulars: IM-9, 72 h, read-out: Activity.
Series [5] is described as follows: Stability assessed as half life at pH 8.78. Format: physicochemical. The conditions noted are these: buffer.
Series [6] is described as follows: Stability assessed as half life at pH 6.24. Particulars: buffer. Format: physicochemical.
Series [7] can be described thus: Stability assessed as half life at pH 7.23. Format: physicochemical. Particulars: buffer.
Series [8] deals with MCF7. Description: Cytotoxicity against human MCF7 cells assessed as cell viability at 100 ug/ml after 72 hrs by MTT assay. Format: functional. The conditions noted are these: MCF7, 72 h, read-out: Activity.
Series [9] has as its system HUVEC. Description: Antiangiogenic activity against VEGF-induced HUVEC assessed as tube length at 100 uM after 11 days after 11 days by BCIP/NBT visualization assay. Format: functional, cell-based. The conditions noted are these: Homo sapiens. An outline of the steps:
as §1

Series [10] concerns HUVEC. Description: Antiangiogenic activity against VEGF-induced HUVEC assessed as tube path at 100 uM after 11 days after 11 days by BCIP/NBT visualization assay. Particulars: Homo sapiens. Format: functional, cell-based. An outline of the steps: as §1
The test system of series [11] is HUVEC. Description: Antiangiogenic activity against VEGF-induced HUVEC assessed as tube joint at 100 uM after 11 days after 11 days by BCIP/NBT visualization assay. Particulars: Homo sapiens. It is filed as functional, cell-based. In short, it runs like this: as §1

The results in this text go back to ChEMBL document CHEMBL1151853, “Synthesis, configurational stability and stereochemical biological evaluations of (S)- and (R)-5-hydroxythalidomides” (Bioorg Med Chem Lett, 2009).

Each structure is given as a SMILES string. Active and inactive are the calls of the source.

In general, half-life refers to the time needed for the level to fall by half in the phase considered. With `O=C1CC[C@H](N2C(=O)c3ccccc3C2=O)C(=O)N1`, the viability at 100 µg/mL amounted to 88.6% in series [1], 95.6% in series [2], 93.5% in series [4] and 81.3% in series [8]. In addition, in [3], the Activity is given as <60%. Further, the half-life in series [5] is 156 min; in series [6] it was 1670 min; in [7], 306 min.

As for `O=C1CC[C@@H](N2C(=O)c3ccccc3C2=O)C(=O)N1`, the viability at 100 µg/mL was found to be 75.6% in [1], 96.9% in [2], 87.1% in series [4] and 89.8% in series [8]. The result in series [9], in [10] and in series [11] was inactive. Further, the Activity in series [3] was >70%.

Consider `O=C1CCC(N2C(=O)c3ccccc3C2=O)C(=O)N1` (racemic) [THALIDOMIDE], for which the viability at 100 µg/mL came to 85.9% in series [1], 92.2% in series [2], 107% in [4] and 86.5% in series [8]. In addition, the result in series [9], in [10] and in series [11] was inactive. The Activity in [3] was <60%.
